Measured values as given in ChEMBL document CHEMBL1833835, “Synthesis and evaluation of the anti parasitic activity of aromatic nitro compounds” (Eur J Med Chem, 2011).
pIC50: −log10 of the molar value.

Legend:
Trypanosoma cruzi [1] = experiment: Trypanocidal activity against intracellular amastigote form of Trypanosoma cruzi Tulahuen expressing beta-galactosidase infected in mouse L929 cells after 7 days by microplate reader analysis; format: functional, organism-based; details: L929, 168 h
[2] = Selectivity index, ratio of IC50 for human PBMC to IC50 for Leishmania amazonensis IFLA/BR/67/PH8
In short: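 Ratio of PBMC proliferation IC50 (PHA-stimulated, MTT, 48 h) to promastigote IC50 (MTT, 48 h).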

PBMC = experiment: Inhibition of cell proliferation of phytohemagglutinin-induced human PBMC; format: cell-based
Leishmania amazonensis = experiment: Antiparasitic activity against promastigote form of Leishmania amazonensis IFLA/BR/67/PH8 after 48 hrs by MTT assay; format: functional, organism-based; details: IFLA/BR/67/PH8, 48 h
In short: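 Promastigotes kept at 23 °C in Schneider's medium with 20% heat-inactivated FCS, pH 7.2; plated at 1 × 10⁷/well. Screening at 100 µM in triplicate, then six-point dilutions in duplicate for compounds exceeding 50% inhibition. After 48 h, MTT added for 4 h, stopped with isopropanol/SDS, OD 570 nm read; IC50 from curve; three independent experiments.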

Trypanosoma cruzi [3] = experiment: Trypanocidal activity against intracellular trypomastigote form of Trypanosoma cruzi Tulahuen expressing beta-galactosidase infected in mouse L929 cells after 7 days by microplate reader analysis; format: functional, organism-based; details: L929, 168 h

Structure (SMILES)	pIC50 (Trypanosoma cruzi [1])	Ratio IC50 [2]	pIC50 (PBMC)	pIC50 (Leishmania amazonensis)	pIC50 (Trypanosoma cruzi [3])
O=C(NCCO)c1ccc(CCl)c([N+](=O)[O-])c1	< 3.00	16.1	3.02	4.23	–
O=C(NCCCl)c1ccc(CCl)c([N+](=O)[O-])c1	< 3.00	21.7	2.96	4.30	–
O=C(NCCO)c1ccc(CCl)cc1	< 3.00	<3.3	3.48	< 4.00	–
O=C(NCCO)c1ccc(CBr)c([N+](=O)[O-])c1	< 3.00	2.3	4.27	4.64	–
O=C(Cn1ccnc1[N+](=O)[O-])NCc1ccccc1 [BENZNIDAZOLE]	5.42	–	–	–	–
O=C(O)c1ccc(CBr)c([N+](=O)[O-])c1	< 3.00	<3.4	3.46	< 4.00	< 3.30
COC(=O)c1ccc(CBr)c([N+](=O)[O-])c1	< 3.00	1.1	4.36	4.41	< 3.30
O=C(O)c1ccc(CBr)cc1	< 3.00	<0.9	4.05	< 4.00	< 3.30
O=C(O)c1ccc(CO)c([N+](=O)[O-])c1	< 3.00	–	–	< 4.00	–
